Laboratory results as given in article PMC9862713 (Bioorganic & Medicinal Chemistry, 2023).
Values after ≈ are worked out from the molar mass of the structure shown. “Also recorded” adds a separate entry of the source.

Tests used:
HEK-293 = experiment: MTT cell viability / cytotoxicity assay; format: cell-based, Human; details: 24 and 48 h, concentrations up to 100 µM
Outline: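 HEK-293 cells kept in DMEM with 2 mM L-glutamine, 10% heat-inactivated FBS and 1% pen/strep at 37 °C, 5% CO2. Seeded at 10,000 cells/well; compound or DMSO vehicle (0.5% final) added 24 h later, 24 or 48 h exposure. MTT 0.5 mg/ml final for 2 h at 37 °C, ethanol solubilisation, A570 (ref 650 nm). Eight serial dilutions in triplicate, sigmoidal dose–response fit; mean ± SD, three independent experiments.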

[1] = Aqueous kinetic solubility in PBS pH 7.4; format: physicochemical; details: for solubility kinetic at 24 h: phosphate buffered saline (PBS), pH 7.4, Kinetic solubility Sk
SARS-CoV-2 RdRp = SARS-CoV-2 RdRp (Severe acute respiratory syndrome coronavirus 2, UniProt P0DTD1); experiment: RdRp enzymatic assay; format: biochemical
[2] = PBS pH 7.4, 25 °C, 24 h, target 250 µM, 2.5 % DMSO

| Structure (SMILES) | Cytotoxicity on HEK-293 (HEK-293) | solubility kinetic at 24 h [1, 2] [µM] | further results |
| --- | --- | --- | --- |
| CCCCOc1c(-c2ccc(O)c(O)c2)oc2cc(O)cc(O)c2c1=O [Compound 4] | no cytotoxicity effects; also recorded: did not appear to be cytotoxic | – | – |
| O=c1c(OCCO)c(-c2ccc(O)c(O)c2)oc2cc(O)cc(O)c12 [Compound 5] | no cytotoxicity effects; also recorded: did not appear to be cytotoxic | – | – |
| O=c1c(OCCCO)c(-c2ccc(O)c(O)c2)oc2cc(O)cc(O)c12 [Compound 6] | did not appear to be cytotoxic; also recorded: no cytotoxicity | – | Kinetic solubility Sk [1, 2]: 231 µM |
| O=c1cc(Cc2ccc(O)c(O)c2)oc2cccc(O)c12 [Compound 7] | – | – | Improvement of kinetic solubility ([1]; compared to the hits (luteolin, quercetin)): 3 to 4 fold |
| CC(c1ccc(O)c(O)c1)c1cc(=O)c2c(O)cccc2o1 (stereo not drawn) [Compound 8] | no cytotoxicity effects; also recorded: did not appear to be cytotoxic | – | – |
| O=c1cc(C(CCCC(F)(F)F)c2ccc(O)c(O)c2)oc2cccc(O)c12 (stereo not drawn) [Compound 10] | – | – | IC50 against SARS-CoV-2 RdRp (SARS-CoV-2 RdRp; enzymatic assay, 37 °C, 60 min, duplicate): no inhibition |
| O=c1cc(/C=C/c2ccc(O)c(O)c2)oc2cccc(O)c12 [Compound 12] | – | 1 (≈ 0.296 µg/mL) | – |
| O=C(Oc1ccc(O)c(O)c1)c1cc(=O)c2c(O)cccc2o1 [Compound 14] | – | 1 (≈ 0.314 µg/mL) | Increase of activity (IC50 ratio) (SARS-CoV-2 RdRp; compared to 12 and 13): about 4 fold |
| O=C(OCCc1ccc(O)c(O)c1)c1cc(=O)c2c(O)cccc2o1 [Compound 15] | – | – | Drop of potency (IC50 ratio) (SARS-CoV-2 RdRp; compared to the rigid ester 14): 22 fold |
| O=C(NCCNC(=S)Nc1ccc(O)c(O)c1)c1cc(=O)c2c(O)cccc2o1 [Compound 17] | – | 1 (≈ 0.415 µg/mL) | – |
